Laboratory results reported in ChEMBL document CHEMBL1127821 (J Med Chem, 1994).

How the values were obtained:
[1] = molecular target: T1, Sodium-dependent dopamine transporter (Rattus norvegicus, UniProt P23977); assay: Inhibition of [125I]RTI-55 binding to dopamine transport sites in rat striatal membranes.; type: cell membranes, Membrane
[2] = molecular target: Sodium-dependent serotonin transporter (Rattus norvegicus, UniProt P31652); assay: Inhibition of [3H]paroxetine binding to serotonin transport sites in rat frontal cortex membranes.; type: cell membranes, Membrane
Sodium-dependent serotonin transporter, sequence (P31652 whole entry): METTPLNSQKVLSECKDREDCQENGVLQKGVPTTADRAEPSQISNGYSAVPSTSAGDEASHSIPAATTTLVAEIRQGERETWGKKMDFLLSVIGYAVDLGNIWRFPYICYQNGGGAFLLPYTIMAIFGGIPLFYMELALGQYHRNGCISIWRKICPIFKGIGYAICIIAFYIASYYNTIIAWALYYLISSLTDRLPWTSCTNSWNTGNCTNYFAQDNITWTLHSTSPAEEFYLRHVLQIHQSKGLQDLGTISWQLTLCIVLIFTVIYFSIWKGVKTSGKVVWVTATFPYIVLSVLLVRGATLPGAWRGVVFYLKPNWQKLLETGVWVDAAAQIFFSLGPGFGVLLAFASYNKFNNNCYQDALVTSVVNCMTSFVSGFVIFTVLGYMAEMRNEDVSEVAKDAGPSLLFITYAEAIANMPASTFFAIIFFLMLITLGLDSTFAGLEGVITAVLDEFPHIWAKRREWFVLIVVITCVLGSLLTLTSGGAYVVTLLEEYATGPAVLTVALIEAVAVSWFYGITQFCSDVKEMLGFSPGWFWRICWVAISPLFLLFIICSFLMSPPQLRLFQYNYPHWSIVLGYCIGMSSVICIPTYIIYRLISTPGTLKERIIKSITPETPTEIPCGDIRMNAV
In short: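 Frontal cortex from male Sprague-Dawley rats, homogenized in 50 mM Tris-HCl/120 mM NaCl/5 mM KCl pH 7.4 and washed twice at 48000g. […] Filtered on GF/B presoaked in 0.05% polyethyleneimine. Nonspecific binding with 10 μM fluoxetine.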

[3] = molecular target: T1, Sodium-dependent dopamine transporter; assay: The potency of the [125I]RTI-55 for Dopamine transporter site

T1 sequence (P23977 whole entry): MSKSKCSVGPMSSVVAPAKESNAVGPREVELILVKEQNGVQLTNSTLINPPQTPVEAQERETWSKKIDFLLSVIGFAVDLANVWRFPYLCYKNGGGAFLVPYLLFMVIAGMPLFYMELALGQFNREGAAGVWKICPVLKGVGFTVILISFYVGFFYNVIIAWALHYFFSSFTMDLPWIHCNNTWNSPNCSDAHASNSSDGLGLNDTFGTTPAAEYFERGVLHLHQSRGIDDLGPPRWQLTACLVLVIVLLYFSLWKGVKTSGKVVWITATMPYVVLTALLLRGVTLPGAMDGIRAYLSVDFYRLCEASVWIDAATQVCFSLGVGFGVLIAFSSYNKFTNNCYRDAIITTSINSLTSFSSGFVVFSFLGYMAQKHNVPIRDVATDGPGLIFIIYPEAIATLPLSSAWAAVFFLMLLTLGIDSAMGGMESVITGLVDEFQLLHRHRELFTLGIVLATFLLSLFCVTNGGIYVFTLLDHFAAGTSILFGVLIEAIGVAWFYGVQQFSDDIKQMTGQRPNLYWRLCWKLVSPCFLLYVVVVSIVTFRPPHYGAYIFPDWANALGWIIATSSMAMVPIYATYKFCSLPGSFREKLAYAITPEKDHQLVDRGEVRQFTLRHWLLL

Structure (SMILES)	IC50 [1]	Ki [2]	Kd [3]
CCC(=O)C1C(c2ccccc2C)CC2CCC1N2C (stereo unspecified)	1290 nM	> 10000 nM	–
CCC(=O)C1C(c2ccccc2)CC2CCC1N2C (stereo unspecified)	–	1010 nM	–
CCC(=O)C1C(CC)CC2CCC1N2C (stereo unspecified)	> 50000 nM	> 10000 nM	–
CC(=O)C1C(c2ccc3ccccc3c2)CC2CCC1N2C (stereo unspecified)	0.28 nM	1.06 nM	–
CCC(=O)C1C(c2ccc3ccccc3c2)CC2CCC1N2C (single isomer, unassigned; (-))	113 nM	484 nM	–
CCOC(=O)C1C(c2ccc(I)cc2)CC2CCC1N2C (stereo unspecified)	–	–	1 nM
CC(=O)C1C(c2ccc(F)cc2)CC2CCC1N2C (stereo unspecified)	70.8 nM	857 nM	–
CCC(=O)C1C(c2ccc(C(C)(C)C)cc2)CC2CCC1N2C (stereo unspecified)	2120 nM	1770 nM	–
CCC(=O)C1C(c2cccc3ccccc23)CC2CCC1N2C (stereo unspecified)	5.34 nM	20.9 nM	–
CC(=O)C1C(c2ccccc2)CC2CCC1N2C (stereo unspecified)	114 nM	1360 nM	–
CCC(=O)C1C(c2ccc(C)cc2)CC2CCC1N2C (single isomer, unassigned; (-))	1340 nM	> 10000 nM	–
CCC(=O)C1C(c2ccc(F)cc2)CC2CCC1N2C (stereo unspecified)	15.3 nM	630 nM	–
CC(=O)C1C(c2cccc3ccccc23)CC2CCC1N2C (stereo unspecified)	–	25.6 nM	–
CCC(=O)C1C(c2ccc3ccccc3c2)CC2CCC1N2C (stereo in doubt; (+)-21a)	0.043 nM	0.121 nM	–
CCC(=O)C1C(c2ccc(C(C)C)cc2)CC2CCC1N2C (stereo unspecified)	436 nM	35.8 nM	–
CC(=O)C1C(c2ccc(C)cc2)CC2CCC1N2C (stereo unspecified)	9.8 nM	122 nM	–
CCC(=O)C1C(c2ccc3ccccc3c2)CC2CCC1N2C (stereo in doubt; 21a)	0.115 nM	0.394 nM	–
CCc1ccc(C2CC3CCC(C2C(C)=O)N3C)cc1 (stereo unspecified)	152 nM	78.2 nM	–
CCC(=O)C1C(C2CCCCC2)CC2CCC1N2C (stereo unspecified)	4610 nM	> 10000 nM	–
CCC(=O)C1C(c2ccc(C)cc2)CC2CCC1N2C (single isomer, unassigned; (+))	4.21 nM	74 nM	–
CCC(=O)C1C(c2ccc(-c3ccccc3)cc2)CC2CCC1N2C (stereo unspecified)	2.29 nM	4.31 nM	–
CCC(=O)C1C(c2ccc(C)cc2)CC2CCC1N2C (stereo in doubt; 12a)	8.2 nM	131 nM	–
